Data: ChEMBL document CHEMBL4354825, “Design and Synthesis of Basic Selective Estrogen Receptor Degraders for Endocrine Therapy Resistant Breast Cancer” (J Med Chem, 2019)
pIC50: −log10 of the molar value. Calls of active or inactive are those of the source. No cut-off for these calls is given here.

Key:
Rattus norvegicus [1] = experiment: Induction of uterotrophic activity in Sprague-Dawley rat assessed as increase in uterine weight at 10 mg/kg, po administered for 3 days and measured after 24 hrs of last dosing by hematoxylin eosin staining based imaging analysis; format: functional, organism-based
In short: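 Female Sprague-Dawley rats were dosed from day 19 of age once daily for 3 days: 10 mg/kg p.o. in 2% Tween 80/0.5% methylcellulose. EE2 (0.1 mg/kg p.o., peanut oil) was the positive control. Uteri were excised and weighed 24 h after the last dose; one half was fixed in 4% paraformaldehyde for H&E histology.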

MCF7:TAM1 [2] = experiment: Antitumor activity against human MCF7:TAM1 cells xenografted in athymic nude mouse assessed as tumor regression at 5 mg, sc measured after 4 weeks; format: functional, organism-based
In short: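 Ovariectomized athymic female nude mice, 4–6 weeks old, carrying MCF7:TAM1 tumours established in the mammary fat pad, with E2 supplied from 1.0 cm silastic capsules implanted s.c. Dosing was 5 mg/week s.c. in sesame oil. Tumour cross-sectional area was measured weekly with calipers as (length/2)×(width/2)×π, and mean area was plotted against time in weeks.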

MCF7:TAM1 [3] = experiment: Cytotoxicity against human MCF7:TAM1 3D spheroid cells assessed as reduction in tumor cell viability at 10 nM incubated for 14 days by celltiter-glo 3D cell viability assay
T47D [4] = experiment: Cytotoxicity against human T47D 3D spheroid cells assessed as reduction in tumor cell viability at 10 nM incubated for 14 days by celltiter-glo 3D cell viability assay
Homo sapiens [5] = species on record: Homo sapiens; experiment: Cytotoxicity against human MCF7:WS8 3D spheroid cells assessed as reduction in tumor cell viability at 10 nM incubated for 14 days by celltiter-glo 3D cell viability assay
[6] = Drug concentration in C57BL/6 mouse brain at 5 mg, sc measured after 0.5 hrs by LC/MS-MS analysis; format: ADME, organism-based; settings: read-out: Drug uptake
In short: (§1)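 PK screen in female C57BL/6 mice (N = 3 per time point) given 5 mg s.c. single dose; mice perfused, plasma and brain collected postmortem at 0.5 and 2 h; analyte quantified by LC-MS/MS in MRM mode against standard curves prepared in the matching matrix with a common internal standard; mean and s.d. reported.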

Rattus norvegicus [7] = experiment: Induction of uterotrophic activity in Sprague-Dawley rat assessed as increase in uterine weight at 2 mg/kg, sc administered for 3 days and measured after 24 hrs of last dosing by hematoxylin eosin staining based imaging analysis; format: functional, organism-based
In short: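 Female Sprague Dawley rats, 12 days old, were housed with foster dams (6 per dam) and acclimated for one week. From day 19 they received 3 daily doses of 2 mg/kg s.c. in peanut oil. Animals were killed 24 h after the last dose, and uteri were excised, trimmed of fat and mesentery, and weighed. Half of each uterus was fixed in 4% paraformaldehyde, paraffin embedded and stained with H&E.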

T47D [8] = experiment: Cytotoxicity against human T47D 3D spheroid cells harboring D538G mutant assessed as reduction in tumor cell viability at 10 nM incubated for 14 days by celltiter-glo 3D cell viability assay
[9] = Antiproliferative activity against human MCF7:WS8 cells assessed as reduction in cell viability incubated for 5 days by Hoechst 33258 dye based assay relative to control; format: functional; settings: MCF7:WS8, 120 h
In short: (§2)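 Cells were seeded at 5000 per well; MCF7:WS8 had been estrogen-stripped for 2 days first. Compounds were serially diluted in DMSO, with 0.01% DMSO as vehicle. The medium was removed on day 5 (MCF7:WS8) or day 7 (MCF7:5C), and cells were lysed by freezing at −80 °C overnight. DNA was measured by Hoechst 33258 fluorescence. Maximum efficacy was normalized to vehicle (0%) and no cells (100%); at least three biological replicates.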

[10] = Antiproliferative activity against human MCF7:5C cells assessed as reduction in cell viability incubated for 7 days by Hoechst 33258 dye based assay relative to control; format: functional; settings: 168 h; in short: as §2
[11] = Plasma concentration in C57BL/6 mouse at 5 mg, sc measured after 2 hrs by LC/MS-MS analysis; format: ADME, organism-based; in short: as §1
[12] = Drug concentration in C57BL/6 mouse brain at 5 mg, sc measured after 2 hrs by LC/MS-MS analysis; format: ADME, organism-based; settings: read-out: Drug uptake; in short: as §1
T47D [13] = experiment: Cytotoxicity against human T47D 3D spheroid cells harboring Y537S mutant assessed as reduction in tumor cell viability at 10 nM incubated for 14 days by celltiter-glo 3D cell viability assay
Homo sapiens [14] = species on record: Homo sapiens; experiment: Cytotoxicity against human MCF7:WS8 3D spheroid cells assessed as reduction in tumor spheroid size at 10 nM incubated for 14 days
[15] = Plasma concentration in C57BL/6 mouse at 5 mg, sc measured after 0.5 hrs by LC/MS-MS analysis; format: ADME, organism-based; in short: as §1
[16] = Antiproliferative activity against human MCF7:WS8 cells assessed as reduction in cell viability incubated for 5 days by Hoechst 33258 dye based assay; format: functional; settings: MCF7:WS8, 120 h; in short: as §2
Mus musculus [17] = experiment: In vivo degradation of ERalpha in C57BL/6 mouse at 50 mg/kg, po administered for 3 days and measured on day 3 by Western blot analysis; format: functional, organism-based
In short: (§3)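 Female C57BL/6J mice aged 9–12 weeks were dosed at 50 mg/kg p.o. in PEG 400/10% HPCD (1:9 v/v). Regimens were a single dose with sacrifice at 5 h, or 3 daily doses with sacrifice 5 h (n = 5) or 7 h (n = 6) after the last dose. Ovaries and uterus were homogenized, 20 μg protein was run by SDS-PAGE, and the blot was probed for ERα and normalized to β-actin.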

Mus musculus [18] = experiment: In vivo degradation of ERalpha in C57BL/6 mouse at 50 mg/kg, po measured after 7 hrs by Western blot analysis; format: functional, organism-based; in short: as §3
[19] = molecular target: T1, Estrogen receptor (Homo sapiens) (UniProt P03372); experiment: Induction of degradation of ERalpha in human MCF7:WS8 cells at 100 nM in presence of MG-132 incubated for 24 hrs by Western blot analysis; format: cell-based
T1 sequence (whole entry): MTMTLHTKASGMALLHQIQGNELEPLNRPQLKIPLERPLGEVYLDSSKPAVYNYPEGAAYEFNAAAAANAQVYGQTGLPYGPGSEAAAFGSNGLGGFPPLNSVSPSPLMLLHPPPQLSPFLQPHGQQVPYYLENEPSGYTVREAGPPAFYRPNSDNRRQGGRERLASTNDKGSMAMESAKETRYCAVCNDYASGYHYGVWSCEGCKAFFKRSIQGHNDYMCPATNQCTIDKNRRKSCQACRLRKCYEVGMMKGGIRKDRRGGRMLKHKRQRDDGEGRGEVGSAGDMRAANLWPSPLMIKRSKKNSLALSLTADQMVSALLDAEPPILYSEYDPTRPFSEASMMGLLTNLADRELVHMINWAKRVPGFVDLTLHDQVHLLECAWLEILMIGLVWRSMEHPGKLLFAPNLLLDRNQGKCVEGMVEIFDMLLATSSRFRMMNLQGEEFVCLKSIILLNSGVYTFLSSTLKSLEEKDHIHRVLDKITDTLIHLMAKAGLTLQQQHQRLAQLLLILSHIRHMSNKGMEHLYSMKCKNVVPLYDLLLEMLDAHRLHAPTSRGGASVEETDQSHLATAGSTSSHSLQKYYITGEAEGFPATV

Compound: Cc1c(-c2ccc(O)cc2)n(Cc2ccc(OCCN3CCCCCC3)cc2)c2ccc(O)cc12
- Activity (Rattus norvegicus [1]): inactive

Compound: C[C@]12CC[C@@H]3c4ccc(O)cc4C[C@@H](CCCCCCCCC[S+]([O-])CCCC(F)(F)C(F)(F)F)[C@H]3[C@@H]1CC[C@@H]2O (some centres undefined) [FULVESTRANT]
- Activity (MCF7:TAM1 [2]): Active
- Activity (MCF7:TAM1 [3]): Active
- Activity (T47D [4]): Active
- Activity (Homo sapiens [5]): Active
- concentration at 0.5 h [6]: 0.7 nM
- Activity (Rattus norvegicus [7]): inactive
- Activity (T47D [8]): Active
- Emax [9]: 66%
- Emax [10]: 48%
- concentration at 2 h [11]: 301 nM
- concentration at 2 h [12]: 47.4 nM
- Activity (T47D [13]): Active
- Activity (Homo sapiens [14]): Active
- concentration at 0.5 h [15]: 31.2 nM
- pIC50 [16]: 9.22

Compound: Cc1cc(Cl)cc(C)c1C(=O)c1sc2cc(O)ccc2c1Oc1ccc(/C=C/C(=O)O)cc1
- Activity (Mus musculus [17]): Active
- Activity (Mus musculus [18]): Active
- Activity [19]: Active
